The values below come from ChEMBL document CHEMBL1130239, “Synthesis and evaluation of (S)-4-(3-(2'-[11C]isopropylamino)-2-hydroxypropoxy) -2H-benzimidazol -2-one ((S)-[11C]CGP 12388) and (S)-4-(3-((1'-[18F]-fluoroisopropyl)amino)-2-hydroxypropoxy) -2H- benzimidazol-2-one ((S)-[18F]fluoro-CGP 12388) for visualization of beta-adrenoceptors with positron …” (J Med Chem, 1997).

The species named for series [1] is Rattus norvegicus. Put plainly: Biodistribution of [11C]-CGP- 12388 (10 minutes post injection) in lung of male wistar rats. It is filed as ADME, organism-based. Conditions: in vivo. In a few lines:
(§1)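 Male Wistar rats (200 ± 20 g) under pentobarbital anesthesia (60 mg/kg ip) got iv saline (controls, n = 4) or 500 μg (±)-propranolol (blocking, n = 4) <1 min before the tracer. Tracer dose was 1 MBq (30 pmol) in 0.3 mL. Rats were killed by heart extirpation at 10 min and tissues counted. Plasma was spun 3 min at 1000g. Uptake is given as DAR, mean ± SD.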

Series [2] in a line: Partition coefficient (logP). Type of series: physicochemical. Conditions: octanol/water. In a few lines: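 50-100 μCi of tracer in 0.1 M phosphate buffer pH 7.4 (5 mL) plus n-octanol (5 mL). Shaken vigorously for 30 min at 37 °C, five mixtures. 100 μL of each layer gamma-counted. log P from the octanol/water count ratio, n = 5. A calculated value was also obtained with Pallas 1.2.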

Series [3] is filed under the species Rattus norvegicus. Briefly: Biodistribution of [11C]-CGP- 12388 (10 minutes post injection) in heart of male wistar rats. Type of series: ADME, organism-based. Conditions: in vivo. The essentials:
as §1

The species entered for series [4] is Rattus norvegicus. Put plainly: Biodistribution of [11C]-CGP- 12388 (10 minutes post injection) in plasma of male wistar rats. It is filed as ADME, organism-based. As to conditions: in vivo. In a few lines:
as §1

Series [5] is filed under the species Rattus norvegicus. Briefly: Biodistribution of [11C]-CGP- 12388 (60 minutes post injection) in intestine bone of male wistar rats. Type of series: ADME, organism-based. Conditions: in vivo, 1 h, in the assay text read “intestine” for “intestine bone”. The essentials: (§2)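 Wistar males (200 ± 20 g) were given pentobarbital 60 mg/kg ip, plus 15-20 mg/kg if needed before dissection. Saline controls (n = 6) or 500 μg (±)-propranolol iv blocking rats (n = 4) were pretreated <1 min before 1 MBq (30 pmol) tracer in 0.3 mL. Sacrifice and dissection were at 60 min. DAR = (cpm/g tissue)/(injected cpm/g body weight); mean ± SD.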

The species entered for series [6] is Rattus norvegicus. Briefly: Biodistribution of [11C]-CGP- 12388 (60 minutes post injection) in lung of male wistar rats. It is filed as ADME, organism-based. Conditions: in vivo, 1 h. In a few lines: as §2
For series [7], the species on record is Rattus norvegicus. Briefly: Biodistribution of [11C]-CGP- 12388 (10 minutes post injection) in bone of male wistar rats. As to conditions: in vivo. Type of series: ADME, organism-based, Bone element. The essentials: as §1
For series [8], the species on record is Rattus norvegicus. Briefly: Biodistribution of [11C]-CGP- 12388 (10 minutes post injection) in liver of male wistar rats. It is filed as ADME, organism-based. Conditions: in vivo. The essentials: as §1
For series [9], the species on record is Rattus norvegicus. Put plainly: Biodistribution of [11C]-CGP- 12388 (60 minutes post injection) in spleen of male wistar rats. Type of series: ADME, organism-based. Conditions: in vivo, 1 h. In a few lines:
as §2

The species named for series [10] is Rattus norvegicus. Put plainly: Biodistribution of [11C]-CGP- 12388 (10 minutes post injection) in cortex of male wistar rats. It is filed as ADME, organism-based. Conditions: in vivo. In a few lines:
as §1

The species entered for series [11] is Rattus norvegicus. Put plainly: Biodistribution of [11C]-CGP- 12388 (10 minutes post injection) in trachea of male wistar rats. Conditions: in vivo. Type of series: ADME, organism-based. The essentials: as §1
The species named for series [12] is Rattus norvegicus. Put plainly: Biodistribution of [11C]-CGP- 12388 (60 minutes post injection) in liver of male wistar rats. It is filed as ADME, organism-based. As to conditions: in vivo, 1 h. The essentials: as §2
Series [13] is filed under the species Rattus norvegicus. Briefly: Biodistribution of [11C]-CGP- 12388 (10 minutes post injection) in red blood cells of male wistar rats. Type of series: ADME, organism-based. As to conditions: in vivo. The essentials:
as §1

The species entered for series [14] is Rattus norvegicus. Briefly: Biodistribution of [11C]-CGP- 12388 (10 minutes post injection) in intestine of male wistar rats. It is filed as ADME, organism-based. As to conditions: in vivo. The essentials: as §1
For series [15], the species on record is Rattus norvegicus. Briefly: Biodistribution of [11C]-CGP- 12388 (10 minutes post injection) in spleen of male wistar rats. Type of series: ADME, organism-based. As to conditions: in vivo. In a few lines: as §1
Series [16] is filed under the species Rattus norvegicus. Briefly: Biodistribution of [11C]-CGP- 12388 (60 minutes post injection) in bone of male wistar rats. It is filed as ADME, organism-based, Bone element. Conditions: in vivo, 1 h. The essentials:
as §2

The species entered for series [17] is Rattus norvegicus. Briefly: Biodistribution of [11C]-CGP- 12388 (10 minutes post injection) in cerebellum of male wistar rats. It is filed as ADME, organism-based. Conditions: in vivo. The essentials: as §1
For series [18], the species on record is Rattus norvegicus. Put plainly: Biodistribution of [11C]-CGP- 12388 (60 minutes post injection) in cerebellum of male wistar rats. It is filed as ADME, organism-based. As to conditions: in vivo, 1 h. The essentials: as §2
For series [19], the species on record is Rattus norvegicus. Put plainly: Biodistribution of [11C]-CGP- 12388 (60 minutes post injection) in muscle of male wistar rats. It is filed as ADME, organism-based, Muscle tissue. As to conditions: in vivo, 1 h. The essentials: as §2
Series [20] is filed under the species Rattus norvegicus. Put plainly: Biodistribution of [11C]-CGP- 12388 (60 minutes post injection) in plasma of male wistar rats. Type of series: ADME, organism-based. Conditions: in vivo, 1 h. The essentials:
as §2

The species entered for series [21] is Rattus norvegicus. Briefly: Biodistribution of [11C]-CGP- 12388 (10 minutes post injection) in fat of male wistar rats. It is filed as ADME, organism-based, Adipose tissue. As to conditions: in vivo. In a few lines:
as §1

The species named for series [22] is Rattus norvegicus. Briefly: Biodistribution of [11C]-CGP- 12388 (60 minutes post injection) in fat of male wistar rats. It is filed as ADME, organism-based, Adipose tissue. Conditions: in vivo, 1 h. The essentials:
as §2

The species named for series [23] is Rattus norvegicus. Briefly: Biodistribution of [11C]-CGP- 12388 (10 minutes post injection) in muscle of male wistar rats. Type of series: ADME, organism-based, Muscle tissue. As to conditions: in vivo. In a few lines: as §1
Series [24] is filed under the species Rattus norvegicus. Put plainly: Biodistribution of [11C]-CGP- 12388 (60 minutes post injection) in red blood cells of male wistar rats. Type of series: ADME, organism-based. As to conditions: in vivo, 1 h. The essentials: as §2
The species entered for series [25] is Rattus norvegicus. Put plainly: Biodistribution of [11C]-CGP- 12388 (10 minutes post injection) in kidney of male wistar rats. It is filed as ADME, organism-based. As to conditions: in vivo. The essentials:
as §1

For series [26], the species on record is Rattus norvegicus. Put plainly: Biodistribution of [11C]-CGP- 12388 (60 minutes post injection) in cortex of male wistar rats. It is filed as ADME, organism-based. Conditions: in vivo, 1 h. The essentials: as §2
Series [27] is filed under the species Rattus norvegicus. Briefly: Biodistribution of [11C]-CGP- 12388 (60 minutes post injection) in trachea of male wistar rats. It is filed as ADME, organism-based. As to conditions: in vivo, 1 h. In a few lines:
as §2

Series [28] is filed under the species Rattus norvegicus. Briefly: Biodistribution of [11C]-CGP- 12388 (60 minutes post injection) in kidney of male wistar rats. Type of series: ADME, organism-based. Conditions: in vivo, 1 h. The essentials:
as §2

For series [29], the species on record is Rattus norvegicus. Briefly: Biodistribution of [11C]-CGP- 12388 (60 minutes post injection) in heart of male wistar rats. As to conditions: in vivo, 1 h. It is filed as ADME, organism-based. In a few lines:
as §2

Regarding `[3H]c1cc([3H])c2c(c1OCC(O)CNC(C)(C)C)=NC(=O)N=2` (configuration not stated), the results for the DAR in series [1] and in series [3] were 2.3 and 0.94, respectively. The logP (as a rule, the decadic logarithm of the partition coefficient of the neutral form, usually between octanol and water) in series [2] was -0.5.

As for `C[11CH](C)NC[C@H](O)COc1cccc2[nH]c(O)nc12`, the DAR in [4] is recorded as 0.5; in series [5], 1.14; in series [6], 0.88; in series [7] it was 0.2; in series [8], 1.65; in [9] it was 0.49. In addition, the DAR in series [1] turned out to be 1.26; in series [10], 0.07; in series [11], 0.7; in series [12], 0.68; in [13] it was 0.7; in series [14], 0.55. The DAR in series [15] was determined as 0.78; in [16], 0.23; in series [17], 0.09; in [18] it was 0.26; in series [19], 0.36; in [20] it was 0.4. The DAR in series [21] was 0.16; in series [22] it was 0.26; in series [23], 0.23; in series [24] it was 0.49; in series [3], 0.72; in [25], 2.44. Moreover, the DAR turned out to be 0.25 in series [26], 0.86 in [27], 0.94 in series [28] and 0.76 in series [29]. In series [2], this compound came in with a logP of -0.64.
